Source: ChEMBL document CHEMBL5696442, “Discovery of type II inhibitors of TGFβ-activated kinase 1 (TAK1) and mitogen-activated protein kinase kinase kinase kinase 2 (MAP4K2)” (J Med Chem, 2015)
Active and inactive are the calls of the source. The calls are words filed in the database; no cut-off is given here.

Assays:
[1] = target: Dual specificity protein kinase CLK3 (Homo sapiens) (UniProt P49761); experiment: Inhibition of CLK3 (unknown origin) at 10 uM by Ambit Kinomescan binding assay
[2] = target: TRAF2 and NCK-interacting protein kinase (Homo sapiens) (UniProt Q9UKE5); experiment: Inhibition of ZC2/TNIK Lys2 labeling site in human A-375 cells at 5 uM by KiNativ Profiling analysis relative to control; assay type: cell-based
Chain of TRAF2 and NCK-interacting protein kinase (Homo sapiens) (Q9UKE5 whole entry, looked up): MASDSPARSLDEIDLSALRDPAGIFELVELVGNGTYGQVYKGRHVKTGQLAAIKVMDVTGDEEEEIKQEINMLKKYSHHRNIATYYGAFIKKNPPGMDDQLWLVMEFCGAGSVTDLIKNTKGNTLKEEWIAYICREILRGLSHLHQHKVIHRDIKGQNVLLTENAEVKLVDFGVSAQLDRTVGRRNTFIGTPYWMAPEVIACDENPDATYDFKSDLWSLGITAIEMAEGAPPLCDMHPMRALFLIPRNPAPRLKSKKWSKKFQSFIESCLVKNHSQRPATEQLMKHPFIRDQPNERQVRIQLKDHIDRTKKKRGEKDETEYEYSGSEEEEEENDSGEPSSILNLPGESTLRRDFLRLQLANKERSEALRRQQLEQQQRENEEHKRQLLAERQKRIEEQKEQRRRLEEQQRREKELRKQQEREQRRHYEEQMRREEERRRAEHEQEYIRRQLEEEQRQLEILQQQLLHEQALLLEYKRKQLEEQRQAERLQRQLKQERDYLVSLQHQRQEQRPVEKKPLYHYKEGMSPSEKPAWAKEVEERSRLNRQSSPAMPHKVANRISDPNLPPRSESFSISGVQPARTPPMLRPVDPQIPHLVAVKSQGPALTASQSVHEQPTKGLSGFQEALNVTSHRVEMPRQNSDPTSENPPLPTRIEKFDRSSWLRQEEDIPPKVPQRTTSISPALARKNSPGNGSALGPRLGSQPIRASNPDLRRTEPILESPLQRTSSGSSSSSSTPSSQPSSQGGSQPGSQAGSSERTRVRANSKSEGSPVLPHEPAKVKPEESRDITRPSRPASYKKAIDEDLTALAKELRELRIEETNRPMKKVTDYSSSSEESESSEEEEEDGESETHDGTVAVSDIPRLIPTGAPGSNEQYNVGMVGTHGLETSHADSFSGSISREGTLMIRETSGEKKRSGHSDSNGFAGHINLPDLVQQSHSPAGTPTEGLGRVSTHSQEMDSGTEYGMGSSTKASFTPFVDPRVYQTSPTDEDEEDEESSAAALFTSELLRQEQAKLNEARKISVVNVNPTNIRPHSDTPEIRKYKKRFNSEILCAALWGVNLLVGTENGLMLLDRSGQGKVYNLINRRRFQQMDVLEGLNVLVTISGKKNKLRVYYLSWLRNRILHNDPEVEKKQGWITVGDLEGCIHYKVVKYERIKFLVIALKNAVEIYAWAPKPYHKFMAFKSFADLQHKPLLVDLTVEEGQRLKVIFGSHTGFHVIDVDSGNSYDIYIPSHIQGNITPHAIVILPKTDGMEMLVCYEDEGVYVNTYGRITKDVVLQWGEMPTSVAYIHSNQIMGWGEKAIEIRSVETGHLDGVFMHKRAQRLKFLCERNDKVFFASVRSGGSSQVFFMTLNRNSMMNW

[3] = target: Cyclin-dependent kinase 8 (Homo sapiens) (UniProt P49336); experiment: Inhibition of CDK8 Lys2 labeling site in human A-375 cells at 0.5 uM by KiNativ Profiling analysis relative to control; assay type: cell-based
Chain of Cyclin-dependent kinase 8 (Homo sapiens) (P49336 whole entry): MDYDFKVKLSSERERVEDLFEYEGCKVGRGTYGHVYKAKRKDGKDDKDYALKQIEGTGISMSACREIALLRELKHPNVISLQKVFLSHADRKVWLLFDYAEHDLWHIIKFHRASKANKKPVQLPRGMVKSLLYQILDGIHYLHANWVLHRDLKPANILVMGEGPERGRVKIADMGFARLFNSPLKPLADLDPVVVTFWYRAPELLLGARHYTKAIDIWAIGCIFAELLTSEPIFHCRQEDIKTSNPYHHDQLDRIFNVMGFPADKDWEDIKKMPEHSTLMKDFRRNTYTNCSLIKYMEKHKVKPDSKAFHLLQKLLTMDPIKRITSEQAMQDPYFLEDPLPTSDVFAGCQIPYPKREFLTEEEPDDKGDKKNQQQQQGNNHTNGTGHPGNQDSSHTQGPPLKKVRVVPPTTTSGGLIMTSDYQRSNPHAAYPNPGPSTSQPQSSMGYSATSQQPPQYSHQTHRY

[4] = target: Serine/threonine-protein kinase/endoribonuclease IRE1 (Homo sapiens) (UniProt O75460); experiment: Inhibition of IRE1 Lys2 labeling site in human A-375 cells at 0.05 uM by KiNativ Profiling analysis relative to control; assay type: cell-based
Chain of Serine/threonine-protein kinase/endoribonuclease IRE1 (Homo sapiens) (O75460 19-977 limits assumed): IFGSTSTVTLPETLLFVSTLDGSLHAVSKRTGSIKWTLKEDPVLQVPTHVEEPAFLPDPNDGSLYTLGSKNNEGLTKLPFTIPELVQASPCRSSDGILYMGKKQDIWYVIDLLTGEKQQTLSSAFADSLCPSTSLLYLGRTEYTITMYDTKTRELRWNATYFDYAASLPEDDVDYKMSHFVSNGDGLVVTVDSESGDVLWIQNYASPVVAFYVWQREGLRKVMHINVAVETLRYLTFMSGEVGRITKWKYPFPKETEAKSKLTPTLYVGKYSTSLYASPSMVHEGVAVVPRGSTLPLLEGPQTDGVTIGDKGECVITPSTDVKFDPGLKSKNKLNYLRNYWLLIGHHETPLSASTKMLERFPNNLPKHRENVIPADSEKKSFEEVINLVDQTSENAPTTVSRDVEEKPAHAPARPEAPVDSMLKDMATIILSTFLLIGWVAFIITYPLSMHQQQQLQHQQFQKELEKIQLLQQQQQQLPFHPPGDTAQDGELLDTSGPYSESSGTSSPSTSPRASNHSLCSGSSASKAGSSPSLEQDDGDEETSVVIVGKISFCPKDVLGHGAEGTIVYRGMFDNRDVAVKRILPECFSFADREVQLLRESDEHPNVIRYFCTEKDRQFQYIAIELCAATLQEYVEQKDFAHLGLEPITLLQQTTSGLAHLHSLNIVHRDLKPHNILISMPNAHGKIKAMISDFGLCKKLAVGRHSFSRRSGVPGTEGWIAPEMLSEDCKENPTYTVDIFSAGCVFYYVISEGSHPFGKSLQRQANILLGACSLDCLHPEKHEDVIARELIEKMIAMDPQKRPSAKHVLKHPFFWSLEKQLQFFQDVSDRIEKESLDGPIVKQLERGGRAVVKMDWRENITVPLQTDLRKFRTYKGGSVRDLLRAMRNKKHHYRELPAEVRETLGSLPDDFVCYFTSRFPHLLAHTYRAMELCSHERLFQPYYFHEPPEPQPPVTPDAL

[5] = target: RPS6KA1/RPS6KA2/RPS6KA3 (Homo sapiens) (UniProt P51812+Q15349+Q15418); experiment: Inhibition of RSK1/2/3 Domain 1 K2 labeling site harbouring DLKPENILLDEEGHIKLTDFGLSK in human Huh-7 cells at 10 uM by KiNativ Profiling analysis relative to control; assay type: cell-based
[6] = target: p38 delta/gamma (Homo sapiens) (UniProt O15264+P53778); experiment: Inhibition of p38d/g K2 labeling site in human Huh-7 cells at 1 uM by KiNativ Profiling analysis relative to control; assay type: cell-based
[7] = target: T1, Aurora kinase C (Homo sapiens) (UniProt Q9UQB9); experiment: Inhibition of AurC ATP labeling site in human Huh-7 cell lysate at 1 uM by KiNativ Profiling analysis relative to control; assay type: subcellular
T1 sequence (whole entry): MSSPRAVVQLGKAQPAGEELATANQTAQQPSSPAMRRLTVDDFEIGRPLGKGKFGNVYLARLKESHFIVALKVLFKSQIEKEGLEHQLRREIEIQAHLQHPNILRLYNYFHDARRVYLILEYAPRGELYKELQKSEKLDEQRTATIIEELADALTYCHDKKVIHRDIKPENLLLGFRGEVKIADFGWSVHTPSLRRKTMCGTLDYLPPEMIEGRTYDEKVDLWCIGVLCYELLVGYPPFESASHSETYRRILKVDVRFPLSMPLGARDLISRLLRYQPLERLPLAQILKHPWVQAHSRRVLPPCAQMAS

[8] = target: T2, NUAK family SNF1-like kinase 1 (Homo sapiens) (UniProt O60285); experiment: Inhibition of ARK5 (unknown origin) at 1 uM by Ambit Kinomescan binding assay relative to control
T2 sequence (whole entry): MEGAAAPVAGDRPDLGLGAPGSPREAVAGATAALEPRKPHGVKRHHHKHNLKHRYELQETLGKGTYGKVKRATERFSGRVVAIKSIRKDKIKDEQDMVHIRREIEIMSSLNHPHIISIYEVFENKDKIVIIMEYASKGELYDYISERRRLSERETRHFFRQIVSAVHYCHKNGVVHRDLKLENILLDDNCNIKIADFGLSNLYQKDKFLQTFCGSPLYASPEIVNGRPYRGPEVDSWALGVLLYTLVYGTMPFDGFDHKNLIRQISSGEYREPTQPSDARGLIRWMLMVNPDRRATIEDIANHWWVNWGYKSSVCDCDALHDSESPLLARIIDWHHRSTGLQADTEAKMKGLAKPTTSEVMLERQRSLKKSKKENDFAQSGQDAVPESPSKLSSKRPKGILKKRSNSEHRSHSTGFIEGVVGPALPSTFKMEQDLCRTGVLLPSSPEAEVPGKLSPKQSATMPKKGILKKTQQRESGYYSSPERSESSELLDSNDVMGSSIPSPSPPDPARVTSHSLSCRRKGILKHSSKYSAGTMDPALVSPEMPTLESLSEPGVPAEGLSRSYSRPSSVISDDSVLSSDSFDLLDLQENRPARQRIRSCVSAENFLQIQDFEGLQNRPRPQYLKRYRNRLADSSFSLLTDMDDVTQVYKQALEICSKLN

[9] = target: T3, Phosphatidylinositol 5-phosphate 4-kinase type-2 gamma (Homo sapiens) (UniProt Q8TBX8); experiment: Inhibition of PIP4K2C ATP labeling site harbouring VKELPTLK in human A-375 cells at 5 uM by KiNativ Profiling analysis relative to control; assay type: cell-based
T3 sequence (whole entry): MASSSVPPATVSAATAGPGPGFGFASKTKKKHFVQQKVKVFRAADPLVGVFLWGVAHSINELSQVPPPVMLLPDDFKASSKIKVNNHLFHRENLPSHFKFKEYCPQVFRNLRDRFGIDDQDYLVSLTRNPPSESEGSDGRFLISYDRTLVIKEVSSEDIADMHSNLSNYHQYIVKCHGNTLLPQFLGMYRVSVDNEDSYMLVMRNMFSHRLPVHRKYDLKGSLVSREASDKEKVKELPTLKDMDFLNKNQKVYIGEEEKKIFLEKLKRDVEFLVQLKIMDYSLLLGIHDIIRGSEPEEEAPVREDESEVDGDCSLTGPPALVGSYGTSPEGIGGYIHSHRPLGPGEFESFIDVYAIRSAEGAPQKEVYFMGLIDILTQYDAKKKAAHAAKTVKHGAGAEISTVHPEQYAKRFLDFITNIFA

[10] = target: Ribosomal protein S6 kinase alpha-3 (Homo sapiens) (UniProt P51812); experiment: Inhibition of RSK2 domain1 Lys2 labeling site harbouring DLKPENILLDEEGHIKLTDFGLSK in human A-375 cells at 5 uM by KiNativ Profiling analysis relative to control; assay type: cell-based
Chain of Ribosomal protein S6 kinase alpha-3 (Homo sapiens) (P51812 whole entry, the tested form may be a part): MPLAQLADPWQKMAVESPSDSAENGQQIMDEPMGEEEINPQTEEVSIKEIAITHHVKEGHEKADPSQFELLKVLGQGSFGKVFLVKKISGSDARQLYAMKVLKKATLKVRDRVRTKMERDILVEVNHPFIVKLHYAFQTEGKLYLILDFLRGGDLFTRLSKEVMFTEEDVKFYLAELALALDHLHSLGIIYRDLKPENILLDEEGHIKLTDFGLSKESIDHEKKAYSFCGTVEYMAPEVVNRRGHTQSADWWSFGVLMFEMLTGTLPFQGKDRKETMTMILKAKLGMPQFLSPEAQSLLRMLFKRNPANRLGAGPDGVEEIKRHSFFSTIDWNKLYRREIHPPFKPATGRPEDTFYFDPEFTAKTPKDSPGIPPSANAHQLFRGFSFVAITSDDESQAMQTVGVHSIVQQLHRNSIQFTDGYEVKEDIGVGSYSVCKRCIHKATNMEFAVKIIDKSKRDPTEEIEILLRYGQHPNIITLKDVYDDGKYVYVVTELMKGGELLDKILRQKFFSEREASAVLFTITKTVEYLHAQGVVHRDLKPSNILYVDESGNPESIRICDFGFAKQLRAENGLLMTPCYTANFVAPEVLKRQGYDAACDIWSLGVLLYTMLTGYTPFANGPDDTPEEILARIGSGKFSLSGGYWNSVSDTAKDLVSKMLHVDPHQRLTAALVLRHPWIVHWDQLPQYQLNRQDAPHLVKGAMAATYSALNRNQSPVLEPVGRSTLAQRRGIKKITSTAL
In short: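 Live A375 melanoma cells treated with compound at 5 or 0.5 μM, then lysed. Lysate kinases were labeled with a lysine-reactive ATP or ADP-biotin probe. Inhibition was read as protection of labeling sites from the probe.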

[11] = target: Ribosomal protein S6 kinase alpha-1 (Homo sapiens) (UniProt Q15418); experiment: Inhibition of RSK1 domain2 Lys2 labeling site in human A-375 cells at 0.05 uM by KiNativ Profiling analysis relative to control; assay type: cell-based
Chain of Ribosomal protein S6 kinase alpha-1 (Homo sapiens) (Q15418 whole entry, the tested form may be a part): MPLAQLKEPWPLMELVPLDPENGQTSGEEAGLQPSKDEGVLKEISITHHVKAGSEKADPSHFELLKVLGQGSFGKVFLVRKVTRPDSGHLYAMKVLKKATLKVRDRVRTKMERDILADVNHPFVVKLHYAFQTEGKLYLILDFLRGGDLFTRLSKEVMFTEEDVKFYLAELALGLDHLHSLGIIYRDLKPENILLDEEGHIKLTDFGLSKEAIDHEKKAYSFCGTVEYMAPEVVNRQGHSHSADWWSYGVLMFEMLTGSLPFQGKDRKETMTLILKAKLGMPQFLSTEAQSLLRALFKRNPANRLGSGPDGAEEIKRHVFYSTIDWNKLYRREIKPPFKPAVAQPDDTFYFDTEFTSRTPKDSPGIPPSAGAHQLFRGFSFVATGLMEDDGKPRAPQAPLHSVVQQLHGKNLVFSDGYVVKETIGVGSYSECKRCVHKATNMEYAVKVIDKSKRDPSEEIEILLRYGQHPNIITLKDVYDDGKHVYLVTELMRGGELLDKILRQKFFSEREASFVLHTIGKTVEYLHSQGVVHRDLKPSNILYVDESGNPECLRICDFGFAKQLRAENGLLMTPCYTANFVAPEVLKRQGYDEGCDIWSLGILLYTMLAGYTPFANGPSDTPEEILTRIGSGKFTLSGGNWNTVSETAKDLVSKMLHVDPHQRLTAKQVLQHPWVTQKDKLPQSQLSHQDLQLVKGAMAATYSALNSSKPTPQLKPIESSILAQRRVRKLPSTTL

Chain of Dual specificity protein kinase CLK3 (Homo sapiens) (P49761 whole entry, looked up): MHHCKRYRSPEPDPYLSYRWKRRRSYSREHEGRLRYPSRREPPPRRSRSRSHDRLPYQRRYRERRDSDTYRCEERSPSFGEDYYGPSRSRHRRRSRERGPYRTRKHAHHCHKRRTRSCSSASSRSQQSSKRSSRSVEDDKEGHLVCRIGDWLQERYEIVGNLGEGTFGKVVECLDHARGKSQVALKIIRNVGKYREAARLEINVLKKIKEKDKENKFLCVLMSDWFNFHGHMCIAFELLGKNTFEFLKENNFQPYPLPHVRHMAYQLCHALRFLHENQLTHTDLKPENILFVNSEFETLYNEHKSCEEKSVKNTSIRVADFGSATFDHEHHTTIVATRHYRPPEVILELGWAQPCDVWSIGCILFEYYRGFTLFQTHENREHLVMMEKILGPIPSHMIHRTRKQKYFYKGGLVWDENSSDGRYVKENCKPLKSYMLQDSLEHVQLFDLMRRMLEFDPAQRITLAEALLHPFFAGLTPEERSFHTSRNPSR

CCN1CCN(Cc2ccc(NC(=O)c3ccc(C)c(Oc4ccnc5[nH]ccc45)c3)cc2C(F)(F)F)CC1
inhibition [1]: inactive
inhibition [2]: 92.7%
inhibition [3]: 51.2%
inhibition [4]: 15.9%
inhibition [5]: -6.5%
inhibition [6]: 25.2%

CNc1cc(Oc2cc(C(=O)Nc3cc(N4CCN(C)CC4)cc(C(F)(F)F)c3)ccc2C)ncn1
inhibition [7]: 2.5%

CCN1CCN(Cc2ccc(NC(=O)c3ccc(C)c(/C=C/c4cnc5[nH]ccc5c4OC)c3)cc2C(F)(F)F)CC1
inhibition [8]: 100%
inhibition [9]: -6%
inhibition [10]: -4.9%
inhibition [11]: 4%
